Source: PubChem (several laboratories)
An excerpt weighted towards active compounds, which were near 1.9% of everything screened.
DSG3 Ab inh = inhibitors of pemphigus antibody binding to human desmoglein-3. P32926. DSG3-coupled beads, scFv-anti-DSG3-GFP binding, flow cytometry; stronger effect = lower value. binding (percent of control), % at 10 µM. 0.48% of 310,000 active. AID 588358;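 active = binding more than 3 SD below its plate's average and above zero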;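 note: hits lower antibody fragment binding to DSG3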
Target sequence (P32926 whole entry, looked up, the tested form may be a part): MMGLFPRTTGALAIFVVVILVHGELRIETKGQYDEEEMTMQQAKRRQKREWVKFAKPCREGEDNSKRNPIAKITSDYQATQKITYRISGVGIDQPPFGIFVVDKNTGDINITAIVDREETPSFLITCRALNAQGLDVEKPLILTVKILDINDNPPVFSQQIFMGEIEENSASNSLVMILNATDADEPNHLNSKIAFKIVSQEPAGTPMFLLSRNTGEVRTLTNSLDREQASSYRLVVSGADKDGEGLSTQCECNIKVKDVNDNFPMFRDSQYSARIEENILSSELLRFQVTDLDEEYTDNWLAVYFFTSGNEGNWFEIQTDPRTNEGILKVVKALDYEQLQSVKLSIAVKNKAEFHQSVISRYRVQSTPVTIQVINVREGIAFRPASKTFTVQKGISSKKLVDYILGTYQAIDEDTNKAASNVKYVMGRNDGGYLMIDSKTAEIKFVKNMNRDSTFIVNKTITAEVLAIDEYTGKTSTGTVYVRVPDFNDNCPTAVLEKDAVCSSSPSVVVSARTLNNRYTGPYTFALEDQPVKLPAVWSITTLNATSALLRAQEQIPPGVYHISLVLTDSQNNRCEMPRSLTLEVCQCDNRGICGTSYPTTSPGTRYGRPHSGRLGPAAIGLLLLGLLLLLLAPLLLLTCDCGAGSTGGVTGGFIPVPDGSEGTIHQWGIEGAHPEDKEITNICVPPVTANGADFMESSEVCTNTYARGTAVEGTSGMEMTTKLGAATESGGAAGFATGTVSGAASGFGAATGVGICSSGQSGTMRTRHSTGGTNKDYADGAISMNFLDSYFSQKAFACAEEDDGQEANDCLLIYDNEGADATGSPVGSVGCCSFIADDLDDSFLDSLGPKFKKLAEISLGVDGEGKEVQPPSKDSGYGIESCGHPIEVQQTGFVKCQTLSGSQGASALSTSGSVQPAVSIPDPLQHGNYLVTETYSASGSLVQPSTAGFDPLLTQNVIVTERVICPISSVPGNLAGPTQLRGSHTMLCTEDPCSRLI
NadD block = NadD (S. aureus) enzyme inhibition; 0.78% of 360,000 active; AID 602399; inhibition, % at 20 µM; purified NadD enzyme, colorimetric absorbance read-out; in the data active = inhibition above about 26%
HCV core dimer = blocks dimerization of HCV core protein; TR-FRET GST/Flag-core106 dimerization, 1536-well; 0.33% of 300,000 active; inhibition, % at 5 µM;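 active = inhibition above the mean of all tested compounds plus 3 SD, set per screening campaign, cut at about 45% in these data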
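Material: Tagged HCV core106 pair (GST and Flag) | Amount: GST-core106 13.5 nM, Flag-core106 17 nM | Medium: KF-containing HEPES buffer, pH 7.45, DTT, CHAPS, BSA | Reagent: Eu donor and XL665 acceptor anti-tag antibodies | Schedule: 4 h at 22.5 °C | Technique: Time-resolved FRET, ex 340 nm, em 617 and 671 nm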
Rce1 inhib = yeast Ras-converting enzyme inhibition; calls only; 0.27% of 290,000 active; Q03530; yeast membranes, quenched prenylated peptide cleavage fluorescence;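 active = fall in fluorescence gain of 50% or more versus controls, with final raw signal at or below 3038400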;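 note: plate controls were neutral control wells for no effect and wells lacking membranes for full effect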
TbMetRS inhib = blocks T. brucei methionyl-tRNA synthetase activity. inhibition, % at 11.9 µM. purified T. brucei MetRS, ATP depletion, Kinase-Glo luminescence. 0.4% of 360,000 active;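 active = inhibition above a per-plate cutoff of the control wells' mean inhibition plus 3 SD, cut at about 5.5% in these data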;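 note: 0% = DMSO wells median and 100% = median of wells with control inhibitor compound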
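technique = Kinase-Glo luminescence, ATP depletion format | system = purified MetRS (methionyl-tRNA synthetase) enzyme from Trypanosoma brucei | timing = 15 min preincubation, 2 h reaction, all 25 °C | evaluation = percent inhibition versus plate control medians | dosing = single dose, 11.9 µM final nominal, 0.9% final DMSO | also added = substrates ATP, L-methionine and bulk Escherichia coli tRNA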
NadD inh conf = NadD (S. aureus) inhibition, single concentration confirmation | 13% of 2,000 active | shares compounds with NadD block | AID 624309 | purified S. aureus NadD, colorimetric enzyme assay | inhibition, % at 20 µM; in the data active = inhibition mostly above about 42%, no sharp cut-off; inactive = mostly below about 42%
An asterisk follows results filed as active; i = inactive; . = not tested or not shown; ! = not confirmed by another sample.

SMILES | DSG3 Ab inh | NadD block | HCV core dimer | Rce1 inhib | TbMetRS inhib | NadD inh conf
Cc1cc(O)c(C(=O)/C=C/c2ccccc2O)c(=O)o1 | 96 | 0 | . | i | 0 | .
CC(=O)Nc1cc2c(cc1C(C)=O)OCCO2 | . | -3 | 0 | i | -1 | .
O=C(Nc1ccccc1)c1nc[nH]c1C(=O)NCCN(CCNC(=O)c1[nH]cnc1C(=O)Nc1ccccc1)CCNC(=O)c1[nH]cnc1C(=O)Nc1ccccc1 | 100 | 57* | . | . | 0 | 4
CCc1nnc(NS(=O)(=O)c2ccc(NC(=S)NC(=O)/C=C/c3ccc([N+](=O)[O-])cc3)cc2)s1 | 94 | 7 | -2 | i | 0 | .
O=C(Nc1ccc2c(c1)OCO2)C1Cc2ccccc2CN1S(=O)(=O)c1cccs1 (configuration not stated) | . | 31* | 38 | i | 0 | -2
O=C1Nc2cc(C(=O)NCCCN3CCCC3)ccc2S/C1=C\c1ccccc1 | 101 | 2 | -6 | i | 0 | .
CCN(CC(=O)Nc1ccc2c(c1)OCCO2)C(=O)c1ccc(S(=O)(=O)N(C)C)cc1 | 103 | -1 | -6 | i | 0 | .
CN(c1ccc(C(=O)Nc2ccccn2)cc1)S(=O)(=O)c1ccccc1 | 98 | -3 | 2 | i | -1 | .
O=S(=O)(/N=C(/Nc1ccc(Cl)c(S(=O)(=O)Nc2ccccc2Cl)c1)c1ccc(F)cc1)c1ccccc1 | 90 | 41*! | 20 | i | 0 | 55*
CCC(=O)NCCc1c[nH]c2ccccc12 | . | 1 | 0 | i | -1 | .
O=C1c2ccc(-c3ccc(Cl)c(C(F)(F)F)c3)cc2S(=O)(=O)c2cccc(C(=O)N3CCN(c4ccc(Cl)cn4)CC3)c21 | 98 | 55* | . | . | 0 | 7
Cc1cc2nc(-c3ccco3)c(Cc3cccc(Cl)c3)n2c(C)c1Br | . | 61* | . | . | 0 | 21
Cc1cccc(CN2CCC(CNC(=O)Cn3ncc4c([nH]c5ccccc54)c3=O)CC2)c1 | 104 | 4 | 7 | i | 0 | .
COC(=O)c1ccc2c(=O)[nH]c(CN3c4ccccc4CC3C)nc2c1 (configuration not stated) | 81 | 50* | 25 | i | 0 | 6
Cc1ccc(CNC(=O)COC(=O)Cc2ccc(-c3ccccc3)cc2)cc1 | 93 | -11 | -6 | i | 0 | .
O=C(N/N=C1/C(=O)c2cccc3cccc1c23)c1ccc(Cl)cc1 | 61* | 27 | 43 | i | -1 | .
Cc1oc(-c2ccc(F)cc2)cc1-c1nn2c(-c3ccoc3C)nnc2s1 | 88 | 53* | 91* | i | 0 | 16
COc1ccc(OC)c(-c2c3c([nH]c(=S)c2C#N)CCCC3)c1 | 101 | 4 | 26 | i | 0 | .
c1ccc(-c2ccc(C(c3ccccc3)n3ccnc3)cc2)cc1 (configuration not stated) | 112 | 15 | 18 | i | -2 | .
O=C(CCc1nnc(COc2ccccc2)o1)NCc1ccccc1 | 105 | -3 | 1 | i | -1 | .
CCCCN(CC)CCNC(=O)c1cn(CCOC)c(=O)c2c1c1ccccc1n2C | 104 | -3 | 2 | i | -1 | .
COc1ccc(N(C)S(=O)(=O)c2cccc(C(=O)Nc3nnc(C4CC4)s3)c2)cc1 | . | 0 | 7 | i | 0 | .
O=C(N/N=C/c1cccc(F)c1)c1cc(-c2ccco2)nc2ccccc12 | 59 | 52* | 74* | i | -1 | 81*
Cc1nc(NCc2ccccc2)sc1C(=O)Nc1ccccc1 | 114 | -4 | 0 | i | -1 | .
CC(C)C[C@H]1CNC(=S)N1CC1CCCN1C[C@H](Cc1ccccc1)N1C[C@H](Cc2ccc(O)cc2)N(CC2CCCCCC2)C1=S (some centres not stated) | 89 | 32* | . | . | -2 | 2
SMILES | DSG3 Ab inh | NadD block | HCV core dimer | Rce1 inhib | TbMetRS inhib | NadD inh conf
CCN1c2ccccc2NC2C1C(C(C)=O)C(=O)N2c1ccc(Cl)cc1 (configuration not stated) | 122 | 37* | 9 | i | 0 | 5
COC(=O)c1ccc(NC(=O)COc2ccc(C3C(C#N)=C(N)Oc4c3ccc3ccccc43)cc2OC)cc1 (configuration not stated) | 80 | 51* | 23 | i | 1 | 29
Cc1cccc(NC(=O)C2CCN(c3ncnc4c3nc3n4CCCCC3)CC2)n1 | 104 | -1 | -4 | i | 0 | .
Nc1ccc(C(=O)N/N=C/c2cn(Cc3ccccc3F)c3ccccc23)cc1 | 111 | 5 | . | i | 0 | .
CCOc1ccc2oc(C(=O)OCC(=O)N(CC(C)C)c3c(N)n(Cc4ccccc4)c(=O)[nH]c3=O)c(C)c2c1 | 113 | 40* | . | . | 0 | 34
COc1cccc(-n2c(Cc3cc(=O)[nH]c(=O)[nH]3)nnc2SC(C)C)c1 | 104 | -3 | -2 | i | 0 | .
O=C(N/N=C/c1cn(-c2cccs2)nc1-c1ccccc1)c1ccccc1Br | 75 | 17 | 16 | i | 1 | .
Cc1ccccc1NC(=O)CN1C(=O)S/C(=C\c2cccn2-c2cccc(C(=O)O)c2)C1=O | 108 | 15 | 13 | i | -1 | .
Cc1cc2nc(-c3ccc(SCC(=O)Nc4nccs4)nc3)[nH]c2cc1C | 120 | 20 | . | . | 0 | .
O=C(COc1ccc(Cl)cc1)NCCCn1ccnc1 | 112 | 1 | -6 | i | 1 | .
N#CCc1ccc(NC(=O)c2cc(S(=O)(=O)N3CCOCC3)ccc2Cl)cc1 | 104 | -7 | 14 | i | 0 | .
Cc1ccccc1NC(=O)c1sc2nc3c(c(-c4ccco4)c2c1N)CCCC3 | . | 33* | 6 | i | 0 | 4
Cc1ccc(S(=O)(=O)N(C(=O)c2ccncc2)c2ccc3oc4c(c3c2)CCCC4)cc1[N+](=O)[O-] | 101 | 35* | 30 | i | -1 | 17
COc1ccc2[nH]c3c(c2c1)CCn1c-3nc2ccccc2c1=O | 107 | -1 | -4 | i | 0 | .
C/C=C\C=C/C(=O)Nc1cccc(C2=NOC3(C2)C[C@@H](C(N)=O)N(C(=O)COc2ccc(Cl)cc2)C3)c1 (some centres not stated) | 105 | 38* | 25 | i | 0 | 62*
COc1ccc(/C=N/N=C2/NC(=O)C(CC(=O)O)S2)cc1OCc1ccc(Cl)cc1Cl (configuration not stated) | 103 | 36* | 18 | i | 4 | 31
O=CNn1cnc2c(oc3nc(-c4ccccc4)cc(-c4ccco4)c32)c1=O | 78* | 36* | 8 | i | 0 | 5
Clc1cccc(Cc2c(-c3ccco3)nc3ccc(Br)cn23)c1 | . | 41* | . | . | 0 | 13
CC1(C)NC(=O)N(CC(=O)N2CCC(Cc3ccccc3)CC2)C1=O | 110 | -1 | -1 | i | 0 | .
